Published values pooled from the literature.
Protocols differ between the studies behind these lines.
ITK: Tyrosine-protein kinase ITK/TSK (ITK, Homo sapiens, UniProt Q08881)

Compound | target | assay | setting | Kd [nM]
COc1ccc2c(c1)sc(-c1ccc(N(C)C)cc1)[n+]2C | Alpha-synuclein, fibril (SNCA, Homo sapiens, UniProt P37840) | binding, SPR | – | 72300
Cc1cc(Nc2cc3ncccc3c(N[C@@H]3C[C@H]4CC[C@@H](C3)N4CCC#N)n2)n[nH]1 | Mitogen-activated protein kinase kinase kinase 2 (MAP3K2, Homo sapiens, UniProt Q9Y2U5) | binding, competition with immobilised ligand | – | 19
CC(C)C[C@H](NC(=O)[C@H](CO)NC(=O)[C@H](Cc1ccc(O)cc1)NC(=O)[C@H](CS)NC(=O)[C@H](CS)NC(=O)[C@@H](N)CCCCN)C(=O)O | Receptor tyrosine-protein kinase erbB-2 (ERBB2, Homo sapiens, UniProt P04626) | binding, fluorescence | pH 7.4 | 180
CC#CC(=O)N1CC[C@@H](n2cc(-c3ccc(Oc4c(F)cccc4F)cc3)c3c(N)n[nH]c(=O)c32)C1 | ITK | binding, competition with immobilised ligand | – | > 3000
NS(=O)(=O)c1ccc(C(F)(F)F)cc1 | Carbonic anhydrase 2 (CA2, Homo sapiens, UniProt P00918) | binding, ITC | – | ~70
CC(C)C[C@H](NC(=O)[C@H](C)NC(=O)[C@@H](NC(=O)[C@H](CCCCN)NC(=O)[C@H](CC(=O)O)NC(=O)[C@H](Cc1ccc(OP(=O)(O)O)cc1)NC(=O)[C@H](C)NC(=O)[C@H](CC(N)=O)NC(=O)[C@@H]1CCCN1C(=O)[C@@H](NC(=O)[C@H](CCCNC(=N)N)NC(=O)[C@H](CCCCN)NC(=O)CCCCCNC(=O)CCCC[C@@H]1SC[C@@H]2NC(=O)N[C@@H]21)C(C)C)[C@@H](C)O)C(=O)N[C@@H](C)C(=O)N[C@@H](CC(C)C)C(=O)N[C@@H](CCC(=O)O)C(=O)O | Tyrosine-protein kinase ABL1, SH2 (ABL1, Homo sapiens, UniProt P00519) | binding, ITC | – | 85500
CCCN1CCN(c2ccc(-c3cncc(Cl)c3N3CCC4(CCNC4=O)CC3)cc2)CC1 | Nicotinamide phosphoribosyltransferase (NAMPT, Homo sapiens, UniProt P43490) | cell-free assay | lysate | 6420
Cc1cc2nc3c(=O)[nH]c(=O)nc-3n(C[C@H](O)[C@H](O)[C@H](O)COP(=O)(O)OP(=O)(O)OC[C@H]3O[C@@H](n4cnc5c(N)ncnc54)[C@H](O)[C@@H]3O)c2cc1C | CPEB4 (Homo sapiens, UniProt Q17RY0) | binding | lysate | 5
COc1cc(Nc2ncc3c(n2)-c2ccc(Cl)cc2C(c2c(F)cccc2OC)=NC3)ccc1C(=O)O | Protein-tyrosine kinase 2-beta (PTK2B, Homo sapiens, UniProt Q14289) | binding | lysate | 2990
Cc1cnc(-c2ccc(-c3ccc(NC(=O)Nc4c(F)cc(F)cc4F)cc3F)c3c2C(=O)NC3)[nH]1 | ITK | binding, competition with immobilised ligand | – | 5.9
COc1cc2c(Oc3ccc4[nH]c(C)cc4c3F)ccnc2cc1OCC1(N)CC1 | AMP-activated protein kinase (AMPK) alpha-1/beta-1/gamma-1 (PRKAG1/PRKAA1/PRKAB1, Homo sapiens, UniProt P54619+Q13131+Q9Y478) | binding, SPR | – | 23500
FC(F)(F)c1n[nH]cc1-c1nc2ccc3[nH]ncc3c2c2c1CCCC2 | Tyrosine-protein kinase ABL1, phosphorylated (ABL1, Homo sapiens, UniProt P00519) | binding, competition with immobilised ligand | – | 7200
